We go through 16 molecules from ChEMBL document CHEMBL1145917, “Neurosteroid analogues. 9. Conformationally constrained pregnanes: structure-activity studies of 13,24-cyclo-18,21-dinorcholane analogues of the GABA modulatory and anesthetic steroids (3alpha,5alpha)- and (3alpha,5beta)-3-hydroxypregnan-20-one” (J Med Chem, 2003).

Molecules are shown by their SMILES.

Assay [1] has as its target T1, GABA-A receptor; alpha-1/beta-2/gamma-2 (Rattus norvegicus) (UniProt P18508+P62813+P63138). The assay is described as follows: In vitro current effect against rat GABA receptor alpha-1-beta-2-gamma-2 subunits expressed in Xenopus laevis oocytes at 0.1 uM (ratio +/- compound). The class given is cell-based. Conditions: Oocyte. In short, it runs like this:
(§1)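 Two-electrode voltage clamp at -70 mV, 2–5 days after injecting rat α1, β2 and γ2L cRNA (20–40 ng total, equal parts) into defolliculated stage V–VI oocytes held at 18 °C in ND96. Compound was co-applied with 2 μM GABA for 20 s and peak current measured. Value is the ratio of current with/without compound, from at least four oocytes.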

Assay [2] has as its target T1, GABA-A receptor; alpha-1/beta-2/gamma-2 (Rattus norvegicus). The assay is described as follows: In vitro current effect against rat GABA receptor alpha-1-beta-2-gamma-2 subunits expressed in Xenopus laevis oocytes at 10 uM (ratio +/- compound). The class given is cell-based. Conditions: Oocyte. In short, it runs like this:
as §1

For assay [3] the target is unchanged. The assay is described as follows: In vitro direct current effect against rat GABA receptor alpha-1-beta-2-gamma-2 subunits expressed in Xenopus laevis oocytes at 10 uM (ratio +/- compound, without GABA). Type of assay: cell-based. To be noted: Oocyte. The procedure, abridged:
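Same oocyte α1β2γ2L voltage-clamp setup at -70 mV, with peak current over 20 s applications. Compound was applied at 10 μM without GABA. Directly gated current is expressed as a ratio to the current evoked by 2 μM GABA, from at least four oocytes.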

Assay [4] has the same target. The assay is described as follows: In vitro current effect against rat GABA receptor alpha-1-beta-2-gamma-2 subunits expressed in Xenopus laevis oocytes at 1 uM (ratio +/- compound). Type of assay: cell-based. To be noted: Oocyte. In short, it runs like this: as §1
The target in assay [5] is GABA-A receptor; anion channel. Put plainly: Non-competitive displacement of [35S]TBPS from picrotoxin binding site found in heterogeneous Gamma-aminobutyric acid A receptor in rat brain membranes. Type of assay: cell membranes. In short, it runs like this: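 Rat brain membranes (washed P2, 0.5 mg/mL final protein) incubated 2 h at room temperature with 5 μM GABA, 2 nM [35S]TBPS and steroid from DMSO (final 1 nM–10 μM) in 200 mM NaCl/50 mM potassium phosphate, pH 7.4. Nonspecific binding defined with 200 μM picrotoxinin. Filtration, scintillation counting, Hill fit for IC50. Triplicate points, two or three curves per steroid.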
Background: Displacement assays read how much labelled ligand stays bound in the presence of the test substance.

The nature of assay [6]: Loss of righting reflex in Xenopus laevis tadpole. Conditions: Amphibia, read-out: ED50 (the source's name). Type of assay: functional, frog. In short, it runs like this:
(§2)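 Groups of 10 early pre-limb-bud X. laevis tadpoles were placed in 100 mL oxygenated Ringer's containing compound at various concentrations. Compound came from a 10 mM DMSO stock, about 0.1% DMSO final. Loss of righting and loss of swimming responses were scored. EC50 and Hill coefficient n were taken from a Hill equation fit.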

A short description of assay [7]: Hill coefficient for displacement of [35S]TBPS. The class given is functional. In short, it runs like this:
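Rat brain membrane P2 fraction washed three times in 200 mM NaCl / 50 mM potassium phosphate, pH 7.4. Assay used 0.5 mg/mL protein, 5 μM GABA, 2 nM [35S]TBPS and steroid at 1 nM–10 μM final (0.5% DMSO), 2 h at room temperature, then filtration and scintillation counting. Nonspecific binding was taken with 200 μM picrotoxinin. Triplicate points, 2–3 curves per steroid; Hill equation fit gives n.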

Assay [8] is described as follows: Hill coefficient for loss of righting response. Type of assay: functional. The procedure, abridged: as §2
Assay [9] is described as follows: Loss of swimming behavior in Xenopus laevis tadpole. Type of assay: functional, frog. Conditions: Amphibia, read-out: ED50 (the source's name). In short, it runs like this: as §2
The nature of assay [10]: Hill coefficient for loss of swimming response. Type of assay: functional. In short, it runs like this: as §2

For orientation: IC50 means the concentration that inhibits the measured activity by half. High values mean lower potency, low ones higher potency. For `C[C@]12CC[C@@H](O)C[C@@H]1CC[C@H]1[C@@H]3CCC4CC(=O)CC[C@@]43CC[C@@H]12` (stereo partly drawn), the Ratio was found to be 1.3 in [1], 2.93 in assay [2], 0.06 in assay [3] and 1.61 in [4]. Further, the IC50 in [5] was 1440 nM. Further, in [6], the EC50 amounted to 2370 nM. Besides, the nHill was 0.95 in [7] and -2.02 in assay [8].
For the molecule `C[C@]12CC[C@@H](O)C[C@@H]1CC[C@@H]1[C@@H]2CC[C@]23C(=O)CCCC2CC[C@@H]13` (stereo partly drawn), the Ratio in assay [1] turned out to be 1.22; in [2], 10.7; in assay [3], 0.39; in assay [4], 3.05. The molecule further had an IC50 in assay [5] of 301 nM. For the same molecule, the EC50 in assay [6] was 320 nM; in [9] it was 1730 nM. Moreover, the nHill is 1.01 in [7], -36.5 in [10] and -1.75 in assay [8].
Consider `C[C@]12CC[C@@H](O)C[C@H]1CC[C@@H]1[C@@H]2CC[C@]23C(=O)C=CC[C@H]2CC[C@@H]13`, for which the Ratio in [1] came out at 1.36; in assay [2], 21.4; in assay [3] it was 0.2; in [4] it was 3.15. Also, the IC50 in [5] came out at 105 nM. The results for the EC50 in assay [6] and in assay [9] were 400 nM and 1000 nM, respectively. Besides, the nHill in assay [7] is 0.9; in assay [10], -18.6; in assay [8], -4.97.
For `C[C@]12CC[C@@H](O)C[C@H]1CC[C@H]1[C@@H]3CCC4CCC(=O)C[C@@]43CC[C@@H]12` (stereo partly drawn), the Ratio turned out to be 0.97 in assay [1], 3.17 in assay [2], 0.01 in assay [3] and 1.03 in assay [4]. In assay [5], this molecule registered an IC50 of 899 nM. For the same molecule, the figures for the EC50 in assay [6] and in [9] were 1440 nM and 3550 nM, respectively. Further, the nHill in [7] was 0.89; in assay [10] it was -17.5; in assay [8], -3.02.
For `C[C@]12CC[C@@H](O)C[C@H]1CC[C@H]1[C@@H]3CCC4CC(=O)CC[C@@]43CC[C@@H]12` (stereo partly drawn), the Ratio was 0.97 in [1], 2.65 in [2], -0.1 in assay [3] and 1.11 in assay [4]. Further, in assay [5], the IC50 is 3230 nM. Besides, the EC50 in [6] was determined as 2470 nM; in assay [9], 9430 nM. For the same molecule, the nHill is 0.73 in [7], -18.7 in assay [10] and -1.86 in assay [8].
Consider `C[C@]12CC[C@@H](O)C[C@@H]1CC[C@@H]1[C@@H]2CC[C@]23C(=O)C=CC[C@H]2CC[C@@H]13`, for which the Ratio stood at 1.98 in [1], 9.45 in [2], 0.07 in [3] and 8.33 in assay [4]. In addition, in assay [5], the IC50 amounted to 197 nM. In addition, the figures for the EC50 in assay [6] and in assay [9] were 1200 nM and 2660 nM, respectively. In addition, the nHill in assay [7] was 1.03; in assay [10], -24.2.
Regarding `C[C@]12CC[C@@H](O)C[C@H]1CC[C@@H]1[C@@H]2CC[C@]23C(=O)CCCC2CC[C@@H]13` (stereo partly drawn), the Ratio amounted to 1.26 in assay [1], 10.4 in [2], 0.04 in assay [3] and 3.45 in assay [4]. In assay [5], this molecule gave an IC50 of 329 nM. Moreover, the EC50 turned out to be 40 nM in assay [6] and 890 nM in [9]. Besides, the nHill in assay [7] was 0.95; in assay [10], -18.2; in assay [8] it was -4.97.
With `CC(=O)[C@H]1CC[C@H]2[C@@H]3CC[C@H]4C[C@H](O)CC[C@]4(C)[C@H]3CC[C@]12C` [BREXANOLONE], the Ratio in assay [1] worked out at 1.26; in assay [2] it was 9.65; in [3], 0.37; in [4], 3.89. Also, the EC50 was 420 nM in [6] and 5500 nM in [9]. Besides, the nHill in [7] is 0.89; in [10] it was -7.5; in [8], -1.83.
On to `C[C@]12CC[C@@H](O)C[C@H]1CC[C@H]1[C@@H]3CCC4C=CC(=O)C[C@@]43CC[C@@H]12` (stereo partly drawn), for which the Ratio in assay [1] is 1.07; in assay [2] it was 4.5; in assay [3], -0.02; in [4], 1.83. In assay [5], this molecule registered an IC50 of 268 nM. The EC50 turned out to be 1050 nM in assay [6] and 2720 nM in [9]. The results for the nHill in assay [7], in assay [10] and in assay [8] were 0.64, -22.1 and -16.6, respectively.
As for `C[C@]12CC[C@@H](O)C[C@@H]1CC[C@H]1[C@@H]3CCC4C=CC(=O)C[C@@]43CC[C@@H]12` (stereo partly drawn), the Ratio in assay [1] came to 1.59; in assay [2] it was 16.6; in assay [3], 0.35; in assay [4], 5.53. This molecule also returned an IC50 in [5] of 243 nM. For the same molecule, the values for the EC50 in [6] and in assay [9] were 1280 nM and 10000 nM, respectively. Moreover, the values for the nHill in assay [7], in [10] and in assay [8] were 0.89, -17 and -1.16, respectively.
As for `C[C@]12CC[C@@H](O)C[C@H]1CC[C@@H]1[C@@H]2CC[C@]23C=CC(=O)C[C@H]2CC[C@@H]13`, the Ratio in [1] is 1.87; in [2] it was 4.44; in [3], 0.26; in [4], 1.8. Further, in assay [5], the IC50 is 4750 nM. In addition, the EC50 in [6] turned out to be 560 nM; in assay [9], 5480 nM. The nHill in assay [7] was 0.95; in assay [10] it was -33.5; in assay [8], -1.5.
Turning to `C[C@]12CC[C@@H](O)C[C@@H]1CC[C@@H]1[C@@H]2CC[C@]23C=CC(=O)C[C@H]2CC[C@@H]13`, the Ratio was 1.12 in [1], 5.07 in assay [2], -0.04 in [3] and 1.54 in [4]. Besides, the IC50 in assay [5] is 1260 nM. For the same molecule, the values for the EC50 in assay [6] and in assay [9] were 730 nM and 5480 nM, respectively. In addition, the nHill in assay [7] was 1; in [10] it was -33.5; in [8] it was -1.57.
Consider `C[C@]12CC[C@@H](O)C[C@H]1CC[C@H]1[C@@H]3CCC4C(=O)CCC[C@@]43CC[C@@H]12` (stereo partly drawn), for which the Ratio in assay [1] was 0.93; in [2], 1.51; in [3], -0.25; in assay [4] it was 1.12. In addition, in assay [5], the IC50 came to 1780 nM. Further, the EC50 amounted to 940 nM in assay [6] and 5480 nM in assay [9]. In addition, the nHill in assay [7] is 1.36; in assay [10] it was -33.5; in assay [8], -1.23.
On to `C[C@]12CC[C@@H](O)C[C@@H]1CC[C@H]1[C@@H]3CCC4C(=O)CCC[C@@]43CC[C@@H]12` (stereo partly drawn), for which the Ratio in assay [1] turned out to be 1.01; in [2], 2.28; in assay [3], 0; in assay [4], 1.44. The molecule also gave an IC50 in [5] of 514 nM. The EC50 in [6] stood at 1360 nM; in [9] it was 5450 nM. Further, the nHill in [7] was 0.84; in [10], -33.5; in [8], -2.51.
Take `CC(=O)[C@H]1CC[C@H]2[C@@H]3CC[C@@H]4C[C@H](O)CC[C@]4(C)[C@H]3CC[C@]12C` [ELTANOLONE]: the Ratio was 1.2 in [1], 9.77 in [2], 0.06 in [3] and 2.82 in [4]. Further, the results for the EC50 in assay [6] and in assay [9] were 63 nM and 300 nM, respectively. The values for the nHill in assay [7], in [10] and in assay [8] were 0.57, -6.93 and -1.54, respectively.
`C[C@]12CC[C@@H](O)C[C@@H]1CC[C@H]1C3CCC4C(=O)C=CC[C@@]43CC[C@@H]12` (single isomer, unassigned): the Ratio was determined as 1.49 in assay [1], 9.07 in [2], 0.72 in assay [3] and 5.87 in assay [4]. Also, the IC50 in assay [5] came to 373 nM. The EC50 in assay [6] came out at 3380 nM. In addition, the nHill in assay [7] is 1.17; in assay [8], -2.79.
